ChEMBL document CHEMBL1641569, “Synthetic conjugates of genistein affecting proliferation and mitosis of cancer cells” (Bioorg Med Chem, 2011)
The source made the active and inactive calls. No cut-off for these calls is given here.

Experiments:
[1] = test system: HCT-116; assay: Cytotoxicity against human HCT116 cells after 72 hrs by MTT assay; assay type: functional, cell-based; settings: HCT-116, 72 h
[2] = test system: HCT-116; assay: Cell cycle arrest in human HCT116 cells assessed as accumulation at G2/M phase after 24 hrs by propidium iodide staining-based flow cytometry; assay type: functional
In short: (§1)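 Subconfluent cultures exposed continuously to compound; floating and trypsinized adherent cells pooled, PBS-washed, fixed in ice-cold 70% ethanol 30 min, RNase (100 µg/mL) treated, stained with propidium iodide, DNA content measured by flow cytometry to give G1, S, G2/M, apoptotic (sub-G1) and polyploid fractions. Experiments repeated at least twice.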

[3] = test system: HCT-116; assay: Inhibition of mitosis in human HCT116 cells assessed as mitotic index at 20 uM after 24 hrs by fluorescence assay; assay type: functional
In short: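 Cells treated 24 h, collected as for cell cycle analysis, cytospun, fixed in cold methanol, stained with 3 µM DAPI; mitotic cells counted among 1000 cells under 40× objective. Mean ± SD from three independent experiments.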

[4] = test system: HCT-116; assay: Inhibition of mitosis in human HCT116 cells assessed as appearance of normal bipolar spindle at 5 uM after 24 hrs by immunofluorescence assay; assay type: functional; set-up: scale not given: the % may be the effect or the level left
In short: (§2)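 Cells treated 24 h on chamber slides, fixed in ice-cold methanol, blocked with 1% goat serum, stained with mouse anti-β-tubulin (1:50) then FITC anti-mouse, DAPI counterstained; 100 mitotic cells per treatment scored at 100× oil for spindle type (normal bipolar, bipolar with lagging chromosomes, tri/multipolar, monopolar). Mean ± SD of two experiments.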

[5] = test system: HCT-116; assay: Inhibition of mitosis in human HCT116 cells assessed as appearance of normal bipolar spindle at 10 uM after 24 hrs by immunofluorescence assay; assay type: functional; set-up: scale not given: the % may be the effect or the level left; in short: as §2
[6] = test system: HCT-116; assay: Inhibition of mitosis in human HCT116 cells assessed as appearance of normal bipolar spindle at 20 uM after 24 hrs by immunofluorescence assay; assay type: functional; set-up: scale not given: the % may be the effect or the level left; in short: as §2
[7] = test system: HCT-116; assay: Inhibition of mitosis in human HCT116 cells assessed as appearance of bipolar spindle with large mass of lagging chromosomes at spindle poles at 5 uM after 24 hrs by immunofluorescence assay; assay type: functional; set-up: scale not given: the % may be the effect or the level left; in short: as §2
[8] = test system: HCT-116; assay: Inhibition of mitosis in human HCT116 cells assessed as appearance of bipolar spindle with large mass of lagging chromosomes at spindle poles at 10 uM after 24 hrs by immunofluorescence assay; assay type: functional; set-up: scale not given: the % may be the effect or the level left; in short: as §2
[9] = test system: HCT-116; assay: Inhibition of mitosis in human HCT116 cells assessed as appearance of bipolar spindle with large mass of lagging chromosomes at spindle poles at 20 uM after 24 hrs by immunofluorescence assay; assay type: functional; set-up: scale not given: the % may be the effect or the level left; in short: as §2
[10] = test system: HCT-116; assay: Inhibition of mitosis in human HCT116 cells assessed as appearance of tripolar and multipolar spindle at 5 uM after 24 hrs by immunofluorescence assay; assay type: functional; set-up: scale not given: the % may be the effect or the level left; in short: as §2
[11] = test system: HCT-116; assay: Inhibition of mitosis in human HCT116 cells assessed as appearance of tripolar and multipolar spindle at 10 uM after 24 hrs by immunofluorescence assay; assay type: functional; set-up: scale not given: the % may be the effect or the level left; in short: as §2
[12] = test system: HCT-116; assay: Inhibition of mitosis in human HCT116 cells assessed as appearance of tripolar and multipolar spindle at 20 uM after 24 hrs by immunofluorescence assay; assay type: functional; set-up: scale not given: the % may be the effect or the level left; in short: as §2
[13] = test system: HCT-116; assay: Inhibition of mitosis in human HCT116 cells assessed as appearance of monopolar spindle at 5 uM after 24 hrs by immunofluorescence assay; assay type: functional; set-up: scale not given: the % may be the effect or the level left; in short: as §2
[14] = test system: HCT-116; assay: Inhibition of mitosis in human HCT116 cells assessed as appearance of monopolar spindle at 10 uM after 24 hrs by immunofluorescence assay; assay type: functional; set-up: scale not given: the % may be the effect or the level left; in short: as §2
[15] = test system: HCT-116; assay: Inhibition of mitosis in human HCT116 cells assessed as appearance of monopolar spindle at 20 uM after 24 hrs by immunofluorescence assay; assay type: functional; set-up: scale not given: the % may be the effect or the level left; in short: as §2
[16] = Inhibition of tubulin polymerization after 1 hr
In short: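 Cell-free assay: >97% pure tubulin in G-PEM buffer (80 mM PIPES, 2 mM MgCl2, 0.5 mM EGTA, 1 mM GTP, pH 6.9) plus 5% glycerol, with vehicle, compound (10, 20, 50 µM) or 3 µM paclitaxel, in pre-warmed plate at 37 °C; absorbance at 340 nm read every minute for 1 h. Repeated twice.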

[17] = test system: HCT-116; assay: Induction of apoptosis in human HCT116 cells assessed as appearance of hypodiploid nucleus at 5 to 20 uM after 48 hrs by flow cytometry; assay type: functional, cell-based; in short: as §1
[18] = test system: HCT-116; assay: Induction of apoptosis in human HCT116 cells assessed as appearance of tetraploid nucleus at 5 to 20 uM after 48 hrs by flow cytometry; assay type: functional, cell-based; in short: as §1
[19] = test system: HCT-116; assay: Induction of apoptosis in human HCT116 cells assessed as appearance of hypodiploid nucleus at 20 uM after 72 hrs by TUNEL assay; assay type: functional, cell-based
In short: (§3)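 Floating and trypsin-detached adherent cells pooled, cytospun, fixed and TUNEL-labelled; apoptotic index scored among 500 nuclei, three experiments. In parallel, DNA extracted (proteinase K/SDS overnight 56 °C, phenol/chloroform, RNase A) and run on 1.8% agarose/ethidium bromide gel in 0.5× TBE for laddering. Controls received 0.2% DMSO; 24, 48, 72 h treatments.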

[20] = test system: HCT-116; assay: Induction of apoptosis in human HCT116 cells assessed as effect on apoptotic index at 20 uM after 72 hrs by DNA laddering assay; assay type: functional; in short: as §3
[21] = test system: HCT-116; assay: Cytotoxicity against human HCT116 cells harboring p53 protein after 72 hrs by MTT assay; assay type: functional, cell-based; settings: HCT-116, 72 h
In short: (§4)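 Cells seeded at 2 × 10³ per well, 24 h later exposed continuously 72 h to varying concentrations; then 0.5 mg/mL MTT in phenol red-free DMEM 3 h at 37 °C, formazan dissolved in 2-propanol/HCl, OD 570 nm. Viability relative to DMSO vehicle; IC50 = concentration reducing viability by 50%; triplicate wells, at least three independent experiments, mean ± SD.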

[22] = test system: HCT-116; assay: Cytotoxicity against p53-deficient human HCT116 cells after 72 hrs by MTT assay; assay type: functional, cell-based; settings: HCT-116, 72 h; in short: as §4
[23] = test system: HCT-116; assay: Induction of apoptosis in p53-deficient human HCT116 cells assessed as effect on apoptotic index at 20 uM after 72 hrs by DNA laddering assay; assay type: functional; in short: as §3
[24] = test system: HCT-116; assay: Induction of apoptosis in human HCT116 cells harboring p53 protein assessed as effect on apoptotic index at 20 uM after 72 hrs by DNA laddering assay; assay type: functional; in short: as §3
[25] = test system: AGS; assay: Cell cycle arrest in human AGS cells assessed as accumulation at G2/M phase at 20 uM after 24 hrs by propidium iodide staining-based flow cytometry; assay type: functional; in short: as §1
[26] = test system: A549; assay: Cell cycle arrest in human A549 cells assessed as accumulation at G2/M phase at 20 uM after 24 hrs by propidium iodide staining-based flow cytometry; assay type: functional; in short: as §1
[27] = test system: DU-145; assay: Cell cycle arrest in human DU145 cells assessed as accumulation at G2/M phase at 20 uM after 24 hrs by propidium iodide staining-based flow cytometry; assay type: functional; in short: as §1
[28] = test system: SK-BR-3; assay: Cytotoxicity against human SKBR3 cells after 72 hrs by SRB assay; assay type: functional, cell-based; settings: SK-BR-3, 72 h
In short: (§5)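 Cells plated at 2 × 10³ per well 24 h before continuous 72 h exposure to a concentration series; fixed with cold 50% TCA 1 h at 4 °C, stained with 0.4% sulforhodamine B in 1% acetic acid 30 min, bound dye extracted in 10 mM Tris base, OD 540 nm. Viability as % of DMSO control; IC50 = concentration reducing viability 50%; triplicates, ≥3 experiments.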

[29] = test system: MCF7; assay: Cytotoxicity against human MCF7 cells after 72 hrs by SRB assay; assay type: functional, cell-based; settings: MCF7, 72 h; in short: as §5
[30] = test system: HT-29; assay: Cytotoxicity against human HT-29 cells after 72 hrs by SRB assay; assay type: functional, cell-based; settings: HT-29, 72 h; in short: as §5
[31] = test system: Caco-2; assay: Cytotoxicity against human Caco2 cells after 72 hrs by MTT assay; assay type: functional, cell-based; settings: Caco-2, 72 h; in short: as §4
[32] = test system: LoVo; assay: Cytotoxicity against human LoVo cells after 72 hrs by MTT assay; assay type: functional, cell-based; in short: as §4
[33] = test system: T98G; assay: Cytotoxicity against human T98G cells after 72 hrs by SRB assay; assay type: functional, cell-based; in short: as §5
[34] = test system: DU-145; assay: Cytotoxicity against human DU145 cells after 72 hrs by MTT assay; assay type: functional, cell-based; settings: DU-145, 72 h; in short: as §4
[35] = test system: LNCaP; assay: Cytotoxicity against human LNCAP cells after 72 hrs by SRB assay; assay type: functional, cell-based; in short: as §5
[36] = test system: PC-3; assay: Cytotoxicity against human PC3 cells after 72 hrs by MTT assay; assay type: functional, cell-based; settings: PC-3, 72 h; in short: as §4
[37] = test system: A549; assay: Cytotoxicity against human A549 cells after 72 hrs by SRB assay; assay type: functional, cell-based; settings: A549, 72 h; in short: as §5
[38] = test system: AGS; assay: Cytotoxicity against human AGS cells after 72 hrs by MTT assay; assay type: functional, cell-based; in short: as §4
[39] = test system: HCT-116; assay: Induction of senescence in human HCT116 cells assessed as beta galactosidase activity at 20 uM

CC(=O)OC[C@H]1O[C@H](OCCCOc2cc(O)c3c(=O)c(-c4ccc(O)cc4)coc3c2)C=C[C@@H]1OC(C)=O
IC50 [1]: 19.9 µM

CC(=O)OC[C@H]1O[C@@H](O[C@H]2C=C[C@@H](OCCCCCOc3cc(O)c4c(=O)c(-c5ccc(O)cc5)coc4c3)O[C@@H]2COC(C)=O)[C@H](OC(C)=O)[C@@H](OC(C)=O)[C@H]1OC(C)=O
IC50 [1]: > 20 µM

CCCO[C@H]1C=C[C@@H](OC(C)=O)[C@H](C)O1
IC50 [1]: 550 µM

O=c1c(-c2ccc(O)cc2)coc2cc(OCCCO)cc(O)c12
IC50 [1]: 23.9 µM

CC(=O)O[C@@H]1C=C[C@H](OCCCCCOc2cc(O)c3c(=O)c(-c4ccc(O)cc4)coc3c2)O[C@H]1C
IC50 [1]: 8.08 µM | Activity [2]: Dose-dependent effect | Activity [3]: 3.5

CC(=O)O[C@@H]1C=C[C@H](OCCCOc2cc(O)c3c(=O)c(-c4ccc(O)cc4)coc3c2)O[C@H]1C
IC50 [1]: 4.76 µM | Activity [2]: Dose-dependent effect | Activity [3]: 13.2 | Activity [4]: 85% | Activity [5]: 44% | Activity [6]: 16% | Activity [7]: 14% | Activity [8]: 38% | Activity [9]: 40% | Activity [10]: 1% | Activity [11]: 15% | Activity [12]: 42% | Activity [13]: 0% | Activity [14]: 3% | Activity [15]: 2% | inhibition [16]: Dose-dependent effect | Activity [17]: Active | Activity [18]: Active | Activity [19]: Active | Activity [20]: 12% | IC50 [21]: 4.76 µM | IC50 [22]: 6.21 µM | Activity [23]: 15% | Activity [24]: 12% | Activity [25]: 39.7% | Activity [26]: 31.6% | Activity [27]: 46.1% | IC50 [28]: 28 µM | IC50 [29]: 8.88 µM | IC50 [30]: 36.1 µM | IC50 [31]: 23.3 µM | IC50 [32]: 9.85 µM | IC50 [33]: 16.7 µM | IC50 [34]: 14.5 µM | IC50 [35]: 18 µM | IC50 [36]: 10.7 µM | IC50 [37]: 14.7 µM | IC50 [38]: 3.05 µM | Activity [39]: 31%
